Measurements: ChEMBL document CHEMBL1811906, “Synthesis and evaluation of strand and turn modified ring-extended gramicidin S derivatives” (Bioorg Med Chem, 2011)
≈ marks a conversion by molar mass, not a printed value. Residues, ends and D or L forms follow the SMILES beside them.

Key:
[1] = test system: Staphylococcus epidermidis; assay: Antimicrobial activity against Staphylococcus epidermidis ATCC 12228 after 24 hrs by broth dilution method; format: functional; settings: ATCC 12228, 24 h
Outline: (§1)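 Strains stored at −70 °C, grown at 30 °C on blood agar, suspended in physiological saline to OD595 0.1, diluted 10× in saline. 2 µL inoculum added to 100 µL nutrient broth with yeast extract. Peptides dissolved in ethanol (4 g/L), diluted in water (1 g/L), then two-fold in broth (64 to 1 mg/L). Incubated at 30 °C; MIC read as lowest concentration inhibiting growth at 24 h.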

Staphylococcus aureus = assay: Antimicrobial activity against Staphylococcus aureus ATCC 29213 after 24 hrs by broth dilution method; format: functional; settings: ATCC 29213, 24 h; outline: as §1
Escherichia coli = assay: Antimicrobial activity against Escherichia coli ATCC 25922 after 24 hrs by broth dilution method; format: functional; settings: ATCC 25922, 24 h; outline: as §1
Proteus mirabilis = assay: Antimicrobial activity against Proteus mirabilis 1190901236 after 24 hrs by broth dilution method; format: functional; settings: Proteus mirabilis, 1190901236, 24 h; outline: as §1
Enterobacter cloacae = assay: Antimicrobial activity against Enterobacter cloacae 1190900252 after 24 hrs by broth dilution method; format: functional; settings: Enterobacter cloacae, 1190900252, 24 h; outline: as §1
Pseudomonas aeruginosa = assay: Antimicrobial activity against Pseudomonas aeruginosa ATCC 27853 after 24 hrs by broth dilution method; format: functional; settings: ATCC 27853, 24 h; outline: as §1
Enterococcus faecalis = assay: Antimicrobial activity against Enterococcus faecalis ATCC 29212 after 24 hrs by broth dilution method; format: functional; settings: ATCC 29212, 24 h; outline: as §1
Bacillus cereus = assay: Antimicrobial activity against Bacillus cereus ATCC 11778 after 24 hrs by broth dilution method; format: functional; settings: ATCC 11778, 24 h; outline: as §1
[2] = Toxicity in human erythrocytes assessed as hemolytic activity after 4 hrs; format: cell-based; settings: erythrocyte
Outline: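 Heparinized fresh blood spun at 1000 g, 10 °C; erythrocytes washed three times in 0.85% saline and diluted to 1/25 packed volume. Peptide stocks 1.5 mM in 30% DMSO/saline, serially two-fold diluted in saline. Cells added, then incubated 4 h at 37 °C and centrifuged. Supernatant A405 read against 1% Triton X-100 as full lysis; single experiment run in triplicate.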

Klebsiella pneumoniae = assay: Antimicrobial activity against Klebsiella pneumoniae 1190901525 after 24 hrs by broth dilution method; format: functional; settings: Klebsiella pneumoniae, 1190901525, 24 h; outline: as §1

Row | SMILES | MIC [1] [µg/mL] | MIC (Staphylococcus aureus) [µg/mL] | MIC (Escherichia coli) [µg/mL] | MIC (Proteus mirabilis) [µg/mL] | MIC (Enterobacter cloacae) [µg/mL] | MIC (Pseudomonas aeruginosa) [µg/mL] | MIC (Enterococcus faecalis) [µg/mL] | MIC (Bacillus cereus) [µg/mL] | HD100 [2] [µM] | MIC (Klebsiella pneumoniae) [µg/mL]
1 | CC(C)C[C@@H]1NC(=O)[C@H](CCCN)NC(=O)[C@H](C(C)C)NC(=O)[C@@H]2CCCN2C(=O)[C@@H](Cc2ccccc2)NC(=O)[C@H](CC(C)C)NC(=O)[C@H](CCCN)NC(=O)[C@H](C(C)C)NC(=O)[C@H](CCCN)NC(=O)[C@H](CC(C)C)NC(=O)[C@@H]2CCCN2C(=O)[C@@H](Cc2ccccc2)NC(=O)[C@H](C(C)C)NC(=O)[C@H](CCCN)NC1=O | 8 (≈ 5.06 µM) | 16 (≈ 10.1 µM) | 32 (≈ 20.2 µM) | > 64 | 64 (≈ 40.5 µM) | 64 (≈ 40.5 µM) | 8 (≈ 5.06 µM) | 16 (≈ 10.1 µM) | 3.9 | 64 (≈ 40.5 µM)
2 | CC(C)C[C@@H]1NC(=O)[C@H](CCCN)NC(=O)[C@H](C(C)C)NC(=O)[C@@H]2CCCN2C(=O)[C@@H](Cc2ccccc2)NC(=O)[C@H](CC(C)C)NC(=O)[C@H](CCCN)NC(=O)[C@H](C(C)C)NC(=O)[C@H](CCCN)NC(=O)[C@H](CC(C)C)NC(=O)[C@@H]2CCCN2C(=O)[C@@H](Cc2ccccc2)NC(=O)[C@H](C(C)C)NC(=O)[C@@H](CCCN)NC1=O | 8 (≈ 5.06 µM) | 8 (≈ 5.06 µM) | 64 (≈ 40.5 µM) | > 64 | 32 (≈ 20.2 µM) | 8 (≈ 5.06 µM) | 16 (≈ 10.1 µM) | 16 (≈ 10.1 µM) | 125 | 32 (≈ 20.2 µM)
3 | CC(C)C[C@@H]1NC(=O)[C@H](CCCN)NC(=O)[C@H](C(C)C)NC(=O)[C@@H]2CCCN2C(=O)[C@@H](Cc2ccccc2)NC(=O)[C@H](CC(C)C)NC(=O)[C@H](CCCN)NC(=O)[C@H](C(C)C)NC(=O)[C@H](CCCN)NC(=O)[C@H](CC(C)C)NC(=O)[C@@H]2O[C@H](CNC(=O)[C@H](C(C)C)NC(=O)[C@H](CCCN)NC1=O)[C@@H](OCc1ccccc1)[C@@H]2OCc1ccccc1 | 4 (≈ 2.38 µM) | 4 (≈ 2.38 µM) | 16 (≈ 9.54 µM) | > 64 | 32 (≈ 19.1 µM) | 16 (≈ 9.54 µM) | 8 (≈ 4.77 µM) | 2 (≈ 1.19 µM) | 15.6 | 32 (≈ 19.1 µM)
4 | CC(C)C[C@@H]1NC(=O)[C@H](CCCN)NC(=O)[C@H](C(C)C)NC(=O)[C@@H]2CCCN2C(=O)[C@@H](Cc2ccccc2)NC(=O)[C@H](CC(C)C)NC(=O)[C@H](CCCN)NC(=O)[C@H](C(C)C)NC(=O)[C@H](CCCN)NC(=O)[C@H](CC(C)C)NC(=O)[C@@H]2O[C@H](CNC(=O)[C@H](C(C)C)NC(=O)[C@H](CCCN)NC1=O)[C@@H](OCc1ccccc1)[C@@H]2O | 4 (≈ 2.52 µM) | 4 (≈ 2.52 µM) | 16 (≈ 10.1 µM) | > 64 | 16 (≈ 10.1 µM) | 16 (≈ 10.1 µM) | 8 (≈ 5.04 µM) | 4 (≈ 2.52 µM) | 15.6 | 16 (≈ 10.1 µM)
5 | CC(C)C[C@@H]1NC(=O)[C@H](CCCN)NC(=O)[C@H](C(C)C)NC(=O)[C@@H]2CCCN2C(=O)[C@@H](Cc2ccccc2)NC(=O)[C@H](CC(C)C)NC(=O)[C@H](CCCN)NC(=O)[C@H](C(C)C)NC(=O)[C@H](CCCN)NC(=O)[C@H](CC(C)C)NC(=O)[C@@H]2O[C@H](CNC(=O)[C@H](C(C)C)NC(=O)[C@H](CCCN)NC1=O)[C@@H](O)[C@@H]2O | 4 (≈ 2.67 µM) | 8 (≈ 5.34 µM) | 8 (≈ 5.34 µM) | > 64 | 16 (≈ 10.7 µM) | 16 (≈ 10.7 µM) | 8 (≈ 5.34 µM) | 4 (≈ 2.67 µM) | 31.3 | 16 (≈ 10.7 µM)
6 | CC(C)C[C@@H]1NC(=O)[C@H](CCCN)NC(=O)[C@H](C(C)C)NC(=O)[C@@H]2CCCN2C(=O)[C@@H](Cc2ccccc2)NC(=O)[C@H](CC(C)C)NC(=O)[C@H](CCCN)NC(=O)[C@H](C(C)C)NC(=O)[C@H](CCCN)NC(=O)[C@H](CC(C)C)NC(=O)[C@@H]2O[C@H](CNC(=O)[C@H](C(C)C)NC(=O)[C@@H](CCCN)NC1=O)[C@@H](OCc1ccccc1)[C@@H]2OCc1ccccc1 | 8 (≈ 4.77 µM) | 8 (≈ 4.77 µM) | 32 (≈ 19.1 µM) | > 64 | 32 (≈ 19.1 µM) | 64 (≈ 38.2 µM) | 16 (≈ 9.54 µM) | 8 (≈ 4.77 µM) | 500 | 32 (≈ 19.1 µM)
7 | CC(C)C[C@@H]1NC(=O)[C@H](CCCN)NC(=O)[C@H](C(C)C)NC(=O)[C@@H]2CCCN2C(=O)[C@@H](Cc2ccccc2)NC(=O)[C@H](CC(C)C)NC(=O)[C@H](CCCN)NC(=O)[C@H](C(C)C)NC(=O)[C@H](CCCN)NC(=O)[C@H](CC(C)C)NC(=O)[C@@H]2O[C@H](CNC(=O)[C@H](C(C)C)NC(=O)[C@@H](CCCN)NC1=O)[C@@H](OCc1ccccc1)[C@@H]2O | 8 (≈ 5.04 µM) | 16 (≈ 10.1 µM) | 32 (≈ 20.2 µM) | > 64 | 32 (≈ 20.2 µM) | 64 (≈ 40.3 µM) | 32 (≈ 20.2 µM) | 8 (≈ 5.04 µM) | 500 | 32 (≈ 20.2 µM)
8 | CC(C)C[C@@H]1NC(=O)[C@H](CCCN)NC(=O)[C@H](C(C)C)NC(=O)[C@@H]2CCCN2C(=O)[C@@H](Cc2ccccc2)NC(=O)[C@H](CC(C)C)NC(=O)[C@H](CCCN)NC(=O)[C@H](C(C)C)NC(=O)[C@H](CCCN)NC(=O)[C@H](CC(C)C)NC(=O)[C@@H]2O[C@H](CNC(=O)[C@H](C(C)C)NC(=O)[C@@H](CCCN)NC1=O)[C@@H](O)[C@@H]2O | 16 (≈ 10.7 µM) | > 64 | 64 (≈ 42.8 µM) | > 64 | 64 (≈ 42.8 µM) | > 64 | > 64 | 64 (≈ 42.8 µM) | > 500 | > 64
9 | CC(C)C[C@@H]1NC(=O)[C@H](CCCCN)NC(=O)[C@H](C(C)C)NC(=O)[C@@H]2CCCN2C(=O)[C@@H](Cc2ccc(O)cc2)NC(=O)[C@H](CC(C)C)NC(=O)[C@H](CCCCN)NC(=O)[C@H](C(C)C)NC(=O)[C@H](CCCCN)NC(=O)[C@H](CC(C)C)NC(=O)[C@@H]2CCCN2C(=O)[C@@H](Cc2ccc(O)cc2)NC(=O)[C@H](C(C)C)NC(=O)[C@H](CCCCN)NC1=O (HELM PEPTIDE1{K.L.K.V.[dY].P.L.K.V.K.L.[dY].P.V}$PEPTIDE1,PEPTIDE1,1:R1-14:R2$$$V2.0) | 64 (≈ 38.3 µM) | > 64 | > 64 | > 64 | > 64 | > 64 | 32 (≈ 19.2 µM) | 32 (≈ 19.2 µM) | 3.9 | > 64
10 | CC(C)C[C@@H]1NC(=O)[C@H](CCCCN)NC(=O)[C@H](C(C)C)NC(=O)[C@@H]2CCCN2C(=O)[C@@H](Cc2ccc(O)cc2)NC(=O)[C@H](CC(C)C)NC(=O)[C@H](CCCCN)NC(=O)[C@H](C(C)C)NC(=O)[C@H](CCCCN)NC(=O)[C@H](CC(C)C)NC(=O)[C@@H]2CCCN2C(=O)[C@@H](Cc2ccc(O)cc2)NC(=O)[C@H](C(C)C)NC(=O)[C@@H](CCCCN)NC1=O (HELM PEPTIDE1{K.L.[dK].V.[dY].P.L.K.V.K.L.[dY].P.V}$PEPTIDE1,PEPTIDE1,1:R1-14:R2$$$V2.0) | 8 (≈ 4.79 µM) | 64 (≈ 38.3 µM) | 64 (≈ 38.3 µM) | > 64 | 64 (≈ 38.3 µM) | > 64 | 64 (≈ 38.3 µM) | 16 (≈ 9.58 µM) | 500 | 64 (≈ 38.3 µM)
11 | CC(C)C[C@@H]1NC(=O)[C@H](CCCN)NC(=O)[C@H](C(C)C)NC(=O)[C@@H]2CCCN2C(=O)[C@@H](Cc2ccccc2)NC(=O)[C@H](CC(C)C)NC(=O)[C@H](CCCN)NC(=O)[C@H](C(C)C)NC(=O)[C@@H]2CCCN2C(=O)[C@@H](Cc2ccccc2)NC1=O [GRAMICIDIN S] (HELM PEPTIDE1{L.[dF].P.V.[Orn].L.[dF].P.V.[Orn]}$PEPTIDE1,PEPTIDE1,1:R1-10:R2$$$V2.0) | 4 (≈ 3.5 µM) | 4 (≈ 3.5 µM) | 32 (≈ 28 µM) | > 64 | 64 (≈ 56.1 µM) | 64 (≈ 56.1 µM) | 8 (≈ 7.01 µM) | 4 (≈ 3.5 µM) | 62.5 | 64 (≈ 56.1 µM)
